Published values pooled from the literature.
pIC50: −log10 of the molar value.
Sialidase-2: Sialidase-2 (Homo sapiens, UniProt Q9Y3R4)
ACHE: Acetylcholinesterase (ACHE, Homo sapiens, UniProt P22303)
FABP4: Fatty acid-binding protein, adipocyte (FABP4, Homo sapiens, UniProt P15090)
DPP4: Dipeptidyl peptidase 4 (DPP4, Homo sapiens, UniProt P27487)

Compound | target | assay | test system | setting | pIC50
CC(C)(C)CC(=O)N[C@H]1[C@H]([C@H](O)[C@H](O)CO)OC(C(=O)O)=C[C@@H]1O | Sialidase-2 | enzyme activity, inhibitor | – | – | 4.10
O=c1cc(CSc2ccc(N=Cc3ccccc3[N+](=O)[O-])cc2)occ1O | ACHE | enzyme activity, inhibitor, Ellman | – | – | 5.29
COc1cc(-c2nc3ccccc3s2)cc(NC(C)=O)c1OCC(=O)NCC(=O)O | ACHE | enzyme activity, inhibitor, Ellman | – | – | < 3.53
O=C(O)C(F)(F)C(F)(F)C(F)(F)C(F)(F)C(F)(F)C(F)(F)C(F)(F)C(F)(F)C(F)(F)C(F)(F)C(F)(F)F | Sterol carrier protein 2 (Homo sapiens, UniProt P22307) | ligand displacement, fluorescence | – | – | 5.63
O=C(O)C(F)(F)C(F)(F)C(F)(F)C(F)(F)C(F)(F)C(F)(F)C(F)(F)C(F)(F)C(F)(F)C(F)(F)F | FABP4 | ligand displacement, fluorescence | – | pH 7.5 | 5.53
NC(=O)CC[C@H](NC(=O)[C@@H]1CCCN1C(=O)[C@H](CCC(N)=O)NC(=O)[C@@H]1CCCN1C(=O)[C@@H](N)Cc1ccc(O)cc1)C(=O)O | DPP4 | enzyme activity, inhibitor, absorbance | – | pH 8 | 4.62
CCc1ccccc1C=Nc1ccc(SCc2cc(=O)c(O)co2)cc1 | ACHE | enzyme activity, inhibitor, Ellman | – | – | 5.27
CC(C)(C)NC(=O)N[C@H]1[C@H]([C@H](O)[C@H](O)CO)OC(C(=O)O)=C[C@@H]1O | Sialidase-2 | enzyme activity, inhibitor | – | – | < 3.30
CC(=O)c1c(C)c2cnc(Nc3ccc(C4CCN(CCS(C)(=O)=O)CC4)cn3)nc2n(C2CCCC2)c1=O | Cytochrome P450 2C9 (CYP2C9, Homo sapiens, UniProt P11712) | enzyme activity, inhibitor | human, liver microsomes | – | < 5.00
Cn1cc2cc(C(F)(F)c3nnc4ccc(-c5cnn(C6CC6)c5)nn34)c(F)cc2n1 | Proto-oncogene tyrosine-protein kinase Src (SRC, Homo sapiens, UniProt P12931) | enzyme activity, inhibitor, ADP detection | – | – | < 6.00
O=c1cc(CSc2ccc(N=Cc3ccc(F)cc3)cc2)occ1O | ACHE | enzyme activity, inhibitor, Ellman | – | – | 5.84
COc1cc(-c2nc3ccccc3s2)cc(NC(C)=O)c1OCC(=O)N[C@@H](CC(C)C)C(=O)O | ACHE | enzyme activity, inhibitor, Ellman | – | – | < 3.58
COc1ccccc1C=Nc1ccc(SCc2cc(=O)c(O)co2)cc1 | ACHE | enzyme activity, inhibitor, Ellman | – | – | 5.21
CCCCCC(=O)N(C)[C@H]1[C@H]([C@H](O)[C@H](O)CO)OC(C(=O)O)=C[C@@H]1O | Sialidase-2 | enzyme activity, inhibitor | – | – | 3.85
O=c1cc(CSc2ccc(N=Cc3ccccc3Br)cc2)occ1O | ACHE | enzyme activity, inhibitor, Ellman | – | – | 5.87
CC(C)CCN[C@H]1[C@H]([C@H](O)[C@H](O)CO)OC(C(=O)O)=C[C@@H]1O | Sialidase-2 | enzyme activity, inhibitor | – | – | 4.15
COc1cccc(C=Nc2ccc(SCc3cc(=O)c(O)co3)cc2)c1 | ACHE | enzyme activity, inhibitor, Ellman | – | – | 4.70
CC[C@@H](C)[C@H](NC(=O)COc1c(NC(C)=O)cc(-c2nc3ccccc3s2)cc1OC)C(=O)OC | ACHE | enzyme activity, inhibitor, Ellman | – | – | < 3.59
O=c1cc(CSc2ccc(N=Cc3ccccc3Cl)cc2)occ1O | ACHE | enzyme activity, inhibitor, Ellman | – | – | 5.63
O=C(O)C(F)(F)C(F)(F)C(F)(F)C(F)(F)C(F)(F)F | FABP4 | ligand displacement, fluorescence | – | pH 7.5 | 3.68
CCc1ccc(C=Nc2ccc(SCc3cc(=O)c(O)co3)cc2)cc1 | ACHE | enzyme activity, inhibitor, Ellman | – | – | 5.07
CCCCCCN[C@H]1[C@H]([C@H](O)[C@H](O)CO)OC(C(=O)O)=C[C@@H]1O | Sialidase-2 | enzyme activity, inhibitor | – | – | 4.80
O=c1cc(-c2ccc(O)c(O)c2)oc2cc(O)cc(O)c12 | DPP4 | enzyme activity, inhibitor, fluorescence | – | – | 4.32
CN(C(=O)CC(C)(C)C)[C@H]1[C@H]([C@H](O)[C@H](O)CO)OC(C(=O)O)=C[C@@H]1O | Sialidase-2 | enzyme activity, inhibitor | – | – | 4.30
COc1c2c(cc3c1-c1c(cc4c(c1OC)OCO4)C[C@H](C)[C@H](C)C3)OCO2 | DPP4 | enzyme activity, inhibitor, fluorescence | – | – | < 4.00
COc1cc(-c2nc3ccccc3s2)cc(NC(C)=O)c1OCC(=O)N[C@H](Cc1ccccc1)C(=O)O | ACHE | enzyme activity, inhibitor, Ellman | – | – | < 3.61
CC(C)CCC(=O)N[C@H]1[C@H]([C@H](O)[C@H](O)CO)OC(C(=O)O)=C[C@@H]1O | Sialidase-2 | enzyme activity, inhibitor | – | – | 5.00
CCOC(=O)c1ccc(OC(=O)CCCCCN=C(N)N)cc1 | Kallikrein-13 (Homo sapiens, UniProt Q9UKR3) | enzyme activity, inhibitor | – | – | 4.91
CCCCNC(=O)N[C@H]1[C@H]([C@H](O)[C@H](O)CO)OC(C(=O)O)=C[C@@H]1O | Sialidase-2 | enzyme activity, inhibitor | – | – | 3.42
O=C(O)C(F)(F)C(F)(F)C(F)(F)C(F)(F)C(F)(F)C(F)(F)F | FABP4 | ligand displacement, fluorescence | – | pH 7.5 | 4.96
